Assays:
Cynomolgus monkey [1] = test: Uptake in anesthetized cynomolgus monkey medulla after 3.5 mins; format: ADME, organism-based, Medulla of organ; details: in vivo
Outline: (§1)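 Baseline microPET scan (P4 scanner) of anesthetized cynomolgus monkeys after injection of the carbon-11 labelled nortropane tracer. Two baseline studies were run per tracer. Radioactivity was followed over time in regional brain time-activity curves.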

Cynomolgus monkey [2] = test: Uptake in anesthetized cynomolgus monkey medulla after 6.5 mins; format: ADME, organism-based, Medulla of organ; details: in vivo; outline: as §1
Cynomolgus monkey [3] = test: Uptake in anesthetized cynomolgus monkey medulla after 27.5 mins; format: ADME, organism-based, Medulla of organ; details: in vivo; outline: as §1
Cynomolgus monkey [4] = test: Uptake in anesthetized cynomolgus monkey medulla after 55.0 mins; format: ADME, organism-based, Medulla of organ; details: in vivo; outline: as §1
Cynomolgus monkey [5] = test: Uptake in anesthetized cynomolgus monkey cerebellum after 45.0 mins; format: ADME, organism-based; details: in vivo, 0.75 h
Outline: (§2)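 Baseline microPET (Concorde P4) regional brain time-activity curves in anesthetized cynomolgus monkey following injection of the [11C]-labelled tracer, with radioactivity followed over the scan.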

Cynomolgus monkey [6] = test: Uptake in anesthetized cynomolgus monkey frontal after 75.0 mins; format: ADME, organism-based, Frontal cortex; details: in vivo, 1.25 h; outline: as §1
Cynomolgus monkey [7] = test: Uptake in anesthetized cynomolgus monkey occipital after 65.0 mins; format: ADME, organism-based, Macaca mulatta, Occipital cortex; details: rhesus monkey, in vivo; outline: as §1
Cynomolgus monkey [8] = test: Uptake in anesthetized cynomolgus monkey frontal after 0.5 mins; format: ADME, organism-based, Frontal cortex; details: in vivo; outline: as §2
Cynomolgus monkey [9] = test: Uptake in anesthetized cynomolgus monkey frontal after 9.5 mins; format: ADME, organism-based, Frontal cortex; details: in vivo; outline: as §1
Cynomolgus monkey [10] = test: Uptake in anesthetized cynomolgus monkey frontal after 27.5 mins; format: ADME, organism-based, Frontal cortex; details: in vivo; outline: as §1
Cynomolgus monkey [11] = test: Uptake in anesthetized cynomolgus monkey frontal after 35.0 mins; format: ADME, organism-based, Frontal cortex; details: in vivo; outline: as §1
Cynomolgus monkey [12] = test: Uptake in anesthetized cynomolgus monkey putamen after 125.0 mins; format: ADME, organism-based; details: in vivo
Outline: (§3)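 Baseline microPET (Concorde P4) scan in anesthetized cynomolgus monkeys after injection of the carbon-11 labeled tracer, with no chase drug. Regional brain time-activity curves were followed over the scan. Tracer radiochemical purity and specific activity were determined by analytical HPLC at the time of injection.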

Cynomolgus monkey [13] = test: Uptake in anesthetized cynomolgus monkey putamen after 135.0 mins; format: ADME, organism-based; details: in vivo, 2.25 h; outline: as §3
Cynomolgus monkey [14] = test: Uptake in anesthetized cynomolgus monkey thalamus after 125.0 mins; format: ADME, organism-based; details: in vivo; outline: as §3
Cynomolgus monkey [15] = test: Uptake in anesthetized cynomolgus monkey thalamus after 135.0 mins; format: ADME, organism-based; details: in vivo, 2.25 h; outline: as §3
Cynomolgus monkey [16] = test: Uptake in anesthetized cynomolgus monkey pons after 125.0 mins; format: ADME, organism-based; details: in vivo; outline: as §3
Cynomolgus monkey [17] = test: Uptake in anesthetized cynomolgus monkey pons after 135.0 mins; format: ADME, organism-based; details: in vivo, 2.25 h; outline: as §3
Cynomolgus monkey [18] = test: Ratio of uptake in putamen to cerebellum of anesthetized cynomolgus monkey after 65 mins; format: ADME, organism-based; details: in vivo
Outline: (§4)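 Baseline microPET (Concorde P4) in anesthetized cynomolgus monkey after injection of the [11C]-labelled tracer. Regional time-activity curves were taken, and each region's uptake was divided by cerebellum uptake (low-SERT reference) at 65, 85 and 105 min postinjection.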

Cynomolgus monkey [19] = test: Ratio of uptake in thalamus to cerebellum of anesthetized cynomolgus monkey after 65 mins; format: ADME, organism-based; details: in vivo; outline: as §4
Cynomolgus monkey [20] = test: Ratio of uptake in midbrain to cerebellum of anesthetized cynomolgus monkey after 65 mins; format: ADME, organism-based; details: in vivo; outline: as §4
Cynomolgus monkey [21] = test: Uptake in anesthetized cynomolgus monkey cerebellum after 125.0 mins; format: ADME, organism-based, Macaca mulatta; details: rhesus monkey, in vivo; outline: as §2
Cynomolgus monkey [22] = test: Uptake in anesthetized cynomolgus monkey frontal after 135.0 mins; format: ADME, organism-based, Frontal cortex; details: in vivo, 2.25 h; outline: as §1
Cynomolgus monkey [23] = test: Ratio of uptake in medulla to cerebellum of anesthetized cynomolgus monkey after 105 mins; format: ADME, organism-based; details: in vivo, 1.75 h; outline: as §4
Cynomolgus monkey [24] = test: Ratio of uptake in frontal to cerebellum of anesthetized cynomolgus monkey after 105 mins; format: ADME, organism-based; details: in vivo, 1.75 h; outline: as §4
Cynomolgus monkey [25] = test: Ratio of uptake in occipital to cerebellum of anesthetized cynomolgus monkey after 105 mins; format: ADME, organism-based; details: in vivo, 1.75 h; outline: as §4
Cynomolgus monkey [26] = test: Uptake in anesthetized cynomolgus monkey caudate after 2.5 mins; format: ADME, organism-based, Caudate nucleus; details: in vivo; outline: as §2
Cynomolgus monkey [27] = test: Uptake in anesthetized cynomolgus monkey caudate after 27.5 mins; format: ADME, organism-based, Caudate nucleus; details: in vivo; outline: as §2
Cynomolgus monkey [28] = test: Uptake in anesthetized cynomolgus monkey putamen after 1.5 mins; format: ADME, organism-based; details: in vivo, 0.025 h; outline: as §3
Cynomolgus monkey [29] = test: Uptake in anesthetized cynomolgus monkey putamen after 2.5 mins; format: ADME, organism-based; details: in vivo; outline: as §3
Cynomolgus monkey [30] = test: Uptake in anesthetized cynomolgus monkey putamen after 6.5 mins; format: ADME, organism-based; details: in vivo; outline: as §3
Cynomolgus monkey [31] = test: Uptake in anesthetized cynomolgus monkey putamen after 9.5 mins; format: ADME, organism-based; details: in vivo; outline: as §3
Cynomolgus monkey [32] = test: Uptake in anesthetized cynomolgus monkey caudate after 125.0 mins; format: ADME, organism-based, Caudate nucleus; details: in vivo; outline: as §2
Cynomolgus monkey [33] = test: Ratio of uptake in caudate to cerebellum of anesthetized cynomolgus monkey after 65 mins; format: ADME, organism-based; details: in vivo; outline: as §4
Cynomolgus monkey [34] = test: Ratio of uptake in pons to cerebellum of anesthetized cynomolgus monkey after 65 mins; format: ADME, organism-based; details: in vivo; outline: as §4
Cynomolgus monkey [35] = test: Ratio of uptake in medulla to cerebellum of anesthetized cynomolgus monkey after 65 mins; format: ADME, organism-based; details: in vivo; outline: as §4
Cynomolgus monkey [36] = test: Ratio of uptake in frontal to cerebellum of anesthetized cynomolgus monkey after 65 mins; format: ADME, organism-based; details: in vivo; outline: as §4
Cynomolgus monkey [37] = test: Ratio of uptake in midbrain to cerebellum of anesthetized cynomolgus monkey after 85 mins; format: ADME, organism-based; details: in vivo; outline: as §4
Cynomolgus monkey [38] = test: Ratio of uptake in pons to cerebellum of anesthetized cynomolgus monkey after 85 mins; format: ADME, organism-based; details: in vivo; outline: as §4
Cynomolgus monkey [39] = test: Ratio of uptake in frontal to cerebellum of anesthetized cynomolgus monkey after 85 mins; format: ADME, organism-based; details: in vivo; outline: as §4
Cynomolgus monkey [40] = test: Uptake in anesthetized cynomolgus monkey midbrain after 27.5 mins; format: ADME, organism-based; details: in vivo; outline: as §1
Cynomolgus monkey [41] = test: Uptake in anesthetized cynomolgus monkey midbrain after 35.0 mins; format: ADME, organism-based; details: in vivo; outline: as §1
Cynomolgus monkey [42] = test: Uptake in anesthetized cynomolgus monkey midbrain after 45.0 mins; format: ADME, organism-based; details: in vivo, 0.75 h; outline: as §1
Cynomolgus monkey [43] = test: Uptake in anesthetized cynomolgus monkey midbrain after 55.0 mins; format: ADME, organism-based; details: in vivo; outline: as §1
Cynomolgus monkey [44] = test: Uptake in anesthetized cynomolgus monkey midbrain after 105.0 mins; format: ADME, organism-based; details: in vivo, 1.75 h; outline: as §1
Cynomolgus monkey [45] = test: Uptake in anesthetized cynomolgus monkey pons after 45.0 mins; format: ADME, organism-based; details: in vivo, 0.75 h; outline: as §3
Cynomolgus monkey [46] = test: Uptake in anesthetized cynomolgus monkey pons after 55.0 mins; format: ADME, organism-based; details: in vivo; outline: as §3
Cynomolgus monkey [47] = test: Uptake in anesthetized cynomolgus monkey medulla after 0.5 mins; format: ADME, organism-based, Medulla of organ; details: in vivo; outline: as §1
Cynomolgus monkey [48] = test: Uptake in anesthetized cynomolgus monkey medulla after 1.5 mins; format: ADME, organism-based, Medulla of organ; details: in vivo, 0.025 h; outline: as §1
Cynomolgus monkey [49] = test: Uptake in anesthetized cynomolgus monkey putamen after 12.5 mins; format: ADME, organism-based; details: in vivo; outline: as §3
Cynomolgus monkey [50] = test: Uptake in anesthetized cynomolgus monkey putamen after 15.5 mins; format: ADME, organism-based; details: in vivo; outline: as §3
Cynomolgus monkey [51] = test: Uptake in anesthetized cynomolgus monkey putamen after 35.0 mins; format: ADME, organism-based; details: in vivo; outline: as §3
Cynomolgus monkey [52] = test: Uptake in anesthetized cynomolgus monkey putamen after 45.0 mins; format: ADME, organism-based; details: in vivo, 0.75 h; outline: as §3
Cynomolgus monkey [53] = test: Uptake in anesthetized cynomolgus monkey thalamus after 45.0 mins; format: ADME, organism-based; details: in vivo, 0.75 h; outline: as §3
Cynomolgus monkey [54] = test: Uptake in anesthetized cynomolgus monkey thalamus after 85.0 mins; format: ADME, organism-based; details: in vivo; outline: as §3
Cynomolgus monkey [55] = test: Uptake in anesthetized cynomolgus monkey thalamus after 105.0 mins; format: ADME, organism-based; details: in vivo, 1.75 h; outline: as §3

Compound: [11CH3]OC(=O)[C@@H]1C2CCC(C[C@@H]1c1cccc(/C=C/Br)c1)N2 (stereo not given in full)
- Drug uptake (Cynomolgus monkey [1]): 2.5
- Drug uptake (Cynomolgus monkey [2]): 5.27
- Drug uptake (Cynomolgus monkey [3]): 7.08
- Drug uptake (Cynomolgus monkey [4]): 7.31
- Drug uptake (Cynomolgus monkey [5]): 5.58
- Drug uptake (Cynomolgus monkey [6]): 3.78
- Drug uptake (Cynomolgus monkey [7]): 5.14
- Drug uptake (Cynomolgus monkey [8]): 0.01
- Drug uptake (Cynomolgus monkey [9]): 2.85
- Drug uptake (Cynomolgus monkey [10]): 3.61
- Drug uptake (Cynomolgus monkey [11]): 3.7
- Drug uptake (Cynomolgus monkey [12]): 6.69
- Drug uptake (Cynomolgus monkey [13]): 6.51
- Drug uptake (Cynomolgus monkey [14]): 6.09
- Drug uptake (Cynomolgus monkey [15]): 5.83
- Drug uptake (Cynomolgus monkey [16]): 6.47
- Drug uptake (Cynomolgus monkey [17]): 7.4
- Ratio (Cynomolgus monkey [18]): 1.5
- Ratio (Cynomolgus monkey [19]): 1.3
- Ratio (Cynomolgus monkey [20]): 1.6
- Drug uptake (Cynomolgus monkey [21]): 3.74
- Drug uptake (Cynomolgus monkey [22]): 3.43
- Ratio (Cynomolgus monkey [23]): 1.7
- Ratio (Cynomolgus monkey [24]): 1.2
- Ratio (Cynomolgus monkey [25]): 0.9
- Drug uptake (Cynomolgus monkey [26]): 0.73
- Drug uptake (Cynomolgus monkey [27]): 5.98
- Drug uptake (Cynomolgus monkey [28]): 0.3
- Drug uptake (Cynomolgus monkey [29]): 1.01
- Drug uptake (Cynomolgus monkey [30]): 4.44
- Drug uptake (Cynomolgus monkey [31]): 5.41
- Drug uptake (Cynomolgus monkey [32]): 5.66
- Ratio (Cynomolgus monkey [33]): 1.4
- Ratio (Cynomolgus monkey [34]): 1.5
- Ratio (Cynomolgus monkey [35]): 1.4
- Ratio (Cynomolgus monkey [36]): 1
- Ratio (Cynomolgus monkey [37]): 1.8
- Ratio (Cynomolgus monkey [38]): 1.6
- Ratio (Cynomolgus monkey [39]): 1.2
- Drug uptake (Cynomolgus monkey [40]): 7.01
- Drug uptake (Cynomolgus monkey [41]): 7.4
- Drug uptake (Cynomolgus monkey [42]): 7.58
- Drug uptake (Cynomolgus monkey [43]): 7.74
- Drug uptake (Cynomolgus monkey [44]): 7.72
- Drug uptake (Cynomolgus monkey [45]): 6.91
- Drug uptake (Cynomolgus monkey [46]): 7.56
- Drug uptake (Cynomolgus monkey [47]): 0.02
- Drug uptake (Cynomolgus monkey [48]): 0.4
- Drug uptake (Cynomolgus monkey [49]): 5.62
- Drug uptake (Cynomolgus monkey [50]): 6.07
- Drug uptake (Cynomolgus monkey [51]): 7
- Drug uptake (Cynomolgus monkey [52]): 7.28
- Drug uptake (Cynomolgus monkey [53]): 6.07
- Drug uptake (Cynomolgus monkey [54]): 6.55
- Drug uptake (Cynomolgus monkey [55]): 6.47

Reference: ChEMBL document CHEMBL1137333, “Synthesis, radiosynthesis, and biological evaluation of carbon-11 labeled 2beta-carbomethoxy-3beta-(3'-((Z)-2-haloethenyl)phenyl)nortropanes: candidate radioligands for in vivo imaging of the serotonin transporter with positron emission tomography” (J Med Chem, 2006)
